In ChEMBL document CHEMBL3046621, “Fungicidal sesquiterpene dialdehyde cinnamates from Pseudowintera axillaris” (2006):

Assays:
Type in all cases: functional
[1] = test system: Puccinia graminis f. tritici; test: Antifungal activity against Puccinia graminis f. tritici assessed as inhibition of wheat stem rust disease on wheat cultivar Yuma at 25 ppm measured 24 hr post fungal inoculation relative to untreated control
Method in brief: (§1)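 Whole-plant protectant test: pure compounds in acetone, serially diluted in acetone to 6.25, 25 or 100 ppm and applied to plants.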

[2] = test system: Plasmopara viticola; test: Antifungal activity against Plasmopara viticola assessed as inhibition of grape downy mildew disease on vines cultivar Carignane plants at 100 ppm measured 96 hr post fungal inoculation relative to untreated control; method in brief: as §1
[3] = test system: Phytophthora infestans; test: Antifungal activity against Phytophthora infestans assessed as inhibition of late tomato blight disease on tomato cultivar Rutgers plants at 6.25 ppm measured 96 hr post fungal inoculation relative to untreated control; method in brief: as §1
[4] = test system: Puccinia graminis f. tritici; test: Antifungal activity against Puccinia graminis f. tritici assessed as inhibition of wheat stem rust disease on wheat cultivar Yuma at 6.25 ppm measured 24 hr post fungal inoculation relative to untreated control; method in brief: as §1
[5] = test system: Phytophthora infestans; test: Antifungal activity against Phytophthora infestans assessed as inhibition of late tomato blight disease on tomato cultivar Rutgers plants at 100 ppm measured 96 hr post fungal inoculation relative to untreated control; method in brief: as §1
[6] = test system: Zymoseptoria tritici; test: Antifungal activity against Zymoseptoria tritici assessed as inhibition of wheat leaf spot disease on wheat cultivar Yuma at 6.25 ppm measured 24 hr post fungal inoculation relative to untreated control; method in brief: as §1
[7] = test system: Puccinia graminis f. tritici; test: Antifungal activity against Puccinia graminis f. tritici assessed as inhibition of wheat stem rust disease on wheat cultivar Yuma at 100 ppm measured 96 hr post fungal inoculation relative to untreated control; method in brief: as §1
[8] = test system: Plasmopara viticola; test: Antifungal activity against Plasmopara viticola assessed as inhibition of grape downy mildew disease on vines cultivar Carignane plants at 6.25 ppm measured 24 hr post fungal inoculation relative to untreated control; method in brief: as §1
[9] = test system: Plasmopara viticola; test: Antifungal activity against Plasmopara viticola assessed as inhibition of grape downy mildew disease on vines cultivar Carignane plants at 25 ppm measured 96 hr post fungal inoculation relative to untreated control; method in brief: as §1
[10] = test system: Parastagonospora nodorum; test: Antifungal activity against Phaeosphaeria nodorum assessed as inhibition of glume blotch disease on wheat cultivar Yuma plants at 100 ppm measured 24 hr post fungal inoculation relative to untreated control; method in brief: as §1
[11] = test system: Plasmopara viticola; test: Antifungal activity against Plasmopara viticola assessed as inhibition of grape downy mildew disease on vines cultivar Carignane plants at 25 ppm measured 24 hr post fungal inoculation relative to untreated control; method in brief: as §1
[12] = test system: Phytophthora infestans; test: Antifungal activity against Phytophthora infestans assessed as inhibition of late tomato blight disease on tomato cultivar Rutgers plants at 25 ppm measured 96 hr post fungal inoculation relative to untreated control; method in brief: as §1
[13] = test system: Phytophthora infestans; test: Antifungal activity against Phytophthora infestans assessed as inhibition of late tomato blight disease on tomato cultivar Rutgers plants at 100 ppm measured 24 hr post fungal inoculation relative to untreated control; method in brief: as §1
[14] = test system: Zymoseptoria tritici; test: Antifungal activity against Zymoseptoria tritici assessed as inhibition of wheat leaf spot disease on wheat cultivar Yuma at 100 ppm measured 24 hr post fungal inoculation relative to untreated control; method in brief: as §1
[15] = test system: Puccinia graminis f. tritici; test: Antifungal activity against Puccinia graminis f. tritici assessed as inhibition of wheat stem rust disease on wheat cultivar Yuma at 100 ppm measured 24 hr post fungal inoculation relative to untreated control; method in brief: as §1
[16] = test system: Plasmopara viticola; test: Antifungal activity against Plasmopara viticola assessed as inhibition of grape downy mildew disease on vines cultivar Carignane plants at 100 ppm measured 24 hr post fungal inoculation relative to untreated control; method in brief: as §1
[17] = test system: Parastagonospora nodorum; test: Antifungal activity against Phaeosphaeria nodorum assessed as inhibition of glume blotch disease on wheat cultivar Yuma plants at 25 ppm measured 24 hr post fungal inoculation relative to untreated control; method in brief: as §1
[18] = test system: Phytophthora infestans; test: Antifungal activity against Phytophthora infestans assessed as inhibition of late tomato blight disease on tomato cultivar Rutgers plants at 25 ppm measured 24 hr post fungal inoculation relative to untreated control; method in brief: as §1
[19] = test system: Plasmopara viticola; test: Antifungal activity against Plasmopara viticola assessed as inhibition of grape downy mildew disease on vines cultivar Carignane plants at 6.25 ppm measured 96 hr post fungal inoculation relative to untreated control; method in brief: as §1
[20] = test system: Phytophthora infestans; test: Antifungal activity against Phytophthora infestans assessed as inhibition of late tomato blight disease on tomato cultivar Rutgers plants at 6.25 ppm measured 24 hr post fungal inoculation relative to untreated control; method in brief: as §1
[21] = test system: Zymoseptoria tritici; test: Antifungal activity against Zymoseptoria tritici assessed as inhibition of wheat leaf spot disease on wheat cultivar Yuma at 25 ppm measured 24 hr post fungal inoculation relative to untreated control; method in brief: as §1
[22] = test system: Parastagonospora nodorum; test: Antifungal activity against Phaeosphaeria nodorum assessed as inhibition of glume blotch disease on wheat cultivar Yuma plants at 6.25 ppm measured 24 hr post fungal inoculation relative to untreated control; method in brief: as §1
[23] = test system: Puccinia graminis f. tritici; test: Antifungal activity against Puccinia graminis f. tritici assessed as inhibition of wheat stem rust disease on wheat cultivar Yuma at 25 ppm measured 96 hr post fungal inoculation relative to untreated control; method in brief: as §1
[24] = test system: Puccinia graminis f. tritici; test: Antifungal activity against Puccinia graminis f. tritici assessed as inhibition of wheat stem rust disease on wheat cultivar Yuma at 6.25 ppm measured 96 hr post fungal inoculation relative to untreated control; method in brief: as §1
[25] = test system: Parastagonospora nodorum; test: Antifungal activity against Phaeosphaeria nodorum assessed as inhibition of glume blotch disease on wheat cultivar Yuma plants at 25 ppm measured 96 hr post fungal inoculation relative to untreated control; method in brief: as §1
[26] = test system: Parastagonospora nodorum; test: Antifungal activity against Phaeosphaeria nodorum assessed as inhibition of glume blotch disease on wheat cultivar Yuma plants at 100 ppm measured 96 hr post fungal inoculation relative to untreated control; method in brief: as §1

Row | Compound | inhibition at 25 ppm [1] | inhibition at 6.25 ppm [4] | inhibition at 6.25 ppm [6] | inhibition at 6.25 ppm [8] | inhibition at 100 ppm [10] | inhibition at 25 ppm [11] | inhibition at 100 ppm [13] | inhibition at 100 ppm [14] | inhibition at 100 ppm [15] | inhibition at 100 ppm [16] | inhibition at 25 ppm [17] | inhibition at 25 ppm [18] | inhibition at 6.25 ppm [20] | inhibition at 25 ppm [21] | inhibition at 6.25 ppm [22] | further results
1 | C=C1[C@@H]2[C@H](O)C=C(C=O)[C@H](C=O)[C@@]2(C)[C@H](OC(=O)/C=C/c2ccccc2)C[C@@H]1C | 8% | 0% | 0% | 0% | 73% | 28% | 100% | 0% | 77% | 76% | 0% | 82% | 72% | 0% | 0% | inhibition at 100 ppm [2]: 86%; inhibition at 6.25 ppm [3]: 0%; inhibition at 100 ppm [5]: 3%; inhibition at 100 ppm [7]: 61%; inhibition at 25 ppm [9]: 0%; inhibition at 25 ppm [12]: 7%; inhibition at 6.25 ppm [19]: 0%; inhibition at 25 ppm [23]: 4%; inhibition at 6.25 ppm [24]: 0%
2 | C=C1[C@@H]2[C@@H](O)C=C(C=O)[C@H](C=O)[C@@]2(C)[C@H](OC(=O)/C=C/c2ccccc2)C[C@@H]1C | 15% | 4% | 0% | 2% | 96% | 19% | 100% | 0% | 85% | 89% | 73% | 91% | 74% | 0% | 33% | 
3 | C=C1[C@@H](C)C[C@@H](O)[C@]2(C)[C@@H](C=O)C(C=O)=CC[C@@H]12 | 0% | 0% | 0% | 7% | 60% | 4% | 28% | 0% | 0% | 24% | 0% | 36% | 19% | 0% | 0% | 
4 | C=C1[C@@H](C)C[C@@H](OC)[C@]2(C)[C@@H](C=O)C(C=O)=CC[C@@H]12 | 0% | 0% | 0% | 9% | 20% | 33% | 98% | 0% | 21% | 70% | 20% | 67% | 3% | 0% | 20% | 
5 | C=C1[C@@H](C)C[C@@H](OC(=O)/C=C/c2ccccc2)[C@]2(C)[C@@H]3C(=CC[C@@H]12)[C@@H](OC)O[C@H]3OC | 4% | 4% | 0% | 7% | 20% | 61% | 99% | 0% | 71% | 74% | 0% | 78% | 47% | 0% | 0% | inhibition at 100 ppm [2]: 57%; inhibition at 6.25 ppm [3]: 0%; inhibition at 100 ppm [5]: 14%; inhibition at 100 ppm [7]: 19%; inhibition at 25 ppm [9]: 23%; inhibition at 25 ppm [12]: 6%; inhibition at 6.25 ppm [19]: 0%; inhibition at 25 ppm [23]: 0%; inhibition at 6.25 ppm [24]: 0%
6 | C=C1[C@@H]2[C@@H](O)C=C3[C@@H](OC)O[C@@H](OC)[C@@H]3[C@@]2(C)[C@H](OC(=O)/C=C/c2ccccc2)C[C@@H]1C | 4% | 0% | 43% | 0% | 0% | 0% | 0% | 78% | 7% | 0% | 0% | 0% | 0% | 33% | 0% | 
7 | C=C1[C@@H]2[C@@H](O)C=C3[C@@H](OC)O[C@@H](OC)[C@@H]3[C@@]2(C)[C@H](OC(=O)CCc2ccccc2)C[C@@H]1C | 9% | 42% | 0% | 0% | 0% | 0% | 0% | 90% | 9% | 0% | 0% | 0% | 0% | 17% | 0% | 
8 | C=C1[C@@H]2[C@@H](O)C=C3[C@@H](OC)O[C@@H](OC)[C@@H]3[C@@]2(C)[C@H](O)C[C@@H]1C |  |  |  |  | 0% |  | 0% | 11% | 0% | 0% |  |  |  |  |  | 
9 | C=C1[C@@H]2C(=O)C=C3[C@@H](OC)O[C@@H](OC)[C@@H]3[C@@]2(C)[C@H](OC(=O)/C=C/c2ccccc2)C[C@@H]1C |  |  |  |  | 0% |  | 0% | 0% | 0% | 0% |  |  |  |  |  | 
10 | C=C1[C@@H]2[C@@H](OC)C=C3[C@@H](OC)O[C@@H](OC)[C@@H]3[C@@]2(C)[C@H](O)C[C@@H]1C |  |  |  |  | 0% |  | 0% | 0% | 0% | 0% |  |  |  |  |  | 
11 | C=C1[C@@H](C)C[C@@H](OC(=O)/C=C/c2ccccc2)[C@@]2(C)[C@H]1CC=C(CO)[C@@H]2CO | 0% | 0% | 0% | 4% | 0% | 22% | 58% | 0% | 0% | 70% | 0% | 8% | -6% | 0% | 0% | 
12 | C=C1[C@@H](C)C[C@@H](OC(=O)/C=C/c2ccccc2)[C@]2(C)[C@@H](C=O)C(C=O)=CC[C@@H]12 [Paxidal] | 0% |  |  |  | 17% | 23% | 69% | 7% | 0% | 51% | 0% | 57% |  | 0% |  | inhibition at 25 ppm [25]: 0%; inhibition at 100 ppm [2]: 0%; inhibition at 100 ppm [5]: 9%; inhibition at 25 ppm [9]: 0%; inhibition at 25 ppm [12]: 18%; inhibition at 100 ppm [26]: 18%
